Test results as given in the EternaBench riboswitch data.

Test system: MS2 coat protein
Assay: apparent Kd, MS2 coat protein; higher = weaker binding; RNA-MaP array; FMN 200 µM where present
In short: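 The titrant was SNAP-549-labelled MS2 coat protein, run from 0.7 or 1.5 nM in doubling steps to 3 µM. It was applied to designs transcribed by stalled E. coli RNA polymerase on Illumina sequencing-chip clusters, without ligand first and then with constant ligand, in 100 mM Tris-HCl pH 7.5, 80 mM KCl, 4 mM MgCl2, BSA, DTT, yeast tRNA and Tween-20. The apparent Kd is the median of filtered per-cluster binding-curve fits, with green signal normalised to red-channel RNA signal and control-cluster median Fmax.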

[1] = designed as: OFF switch for flavin mononucleotide, no ligand
[2] = ligand present: flavin mononucleotide, designed as: OFF switch for flavin mononucleotide
[3] = designed as: ON switch for flavin mononucleotide, no ligand
[4] = ligand present: flavin mononucleotide, designed as: ON switch for flavin mononucleotide

Row | Sequence | apparent Kd [1] [nM] | apparent Kd [2] [nM] | apparent Kd [3] [nM] | apparent Kd [4] [nM]
1 | ACUAGAUGAGGAUAUGCAUGUUUUCAUGUUCUUCUAGAUUAACAUGAGGAUCACCCAUGUAGAAGGCGUCUUUU | 21.4 | 32 | – | –
2 | UUAUAUAAUGUGAGGAUAUGCUGGUCGAGAGAUCAGCAGAAGGCACAUGAGGAUCACCCAUGUAGUAAAUUUUA | 22.5 | 25.9 | – | –
3 | AUGUGGUGCGUAGGAUAUCAUUGAAGAAAACCCUGAGAAGGACGUGAGGACAUGAGGAUCACCCAUGUGGAUCACCCAUGUCAU | 315 | 282 | – | –
4 | UUAAAUUAGUAGAAGGACGGAGAGUAUAAAGUCGUAGGAUAUACAUAAGACAUGAGGAUCACCCAUGUAAGUUUGUGAGGUAUG | 14.8 | 15.3 | – | –
5 | CCGGAAACGGGUAGCUGACAUGAGGAUCACCCAUGUGUAUCACAGGAUAUGGAUCCUAAUUGGAUCCAGAAGGGUGUCAGCUAC | – | – | 1130 | 105
6 | CAAUUUAUUACAGGAUAUACAAUACAAUGAUUAGUAGAAGGGUAUAAUACAUGAGGAUCACCCAUGUCAUGUGUCAUAAUAACC | 35.8 | 23.9 | – | –
7 | AUAUAGAUGGUCAGGAUAUGCUAGUGGUAACAGUAGCAGAAGGGACAUGAGGAUCACCCAUGUGGAUACUGCUC | 23.9 | 93.6 | – | –
8 | GGAUCGAAUGUGAGGAUAUGCUGGUCCUUGGAUCAGCAGAAGGCACAUGAGGAUCACCCAUGUGACCUAGAUCC | 32.7 | 430 | – | –
9 | ACAUGAGGAUCACCCAUGUUGCGAGUAGAAGGCUAUAAGAAACGGGAUGAAGAAAUCCACGCAAUAGAGGAUAUACGAAUUGGA | – | – | 12.1 | 7.78
10 | GUAAAUCAUGUAGGAUAUGCAUGGCGAAGCUACGCAGAAGGACAUGAGGAUCACCCAUGUUCUAGCGUCUGAGUUCAGAUGCAA | 19.3 | 45.9 | – | –
11 | AAAAAGGUAGGAUAUACGAGGAGAAAUAAUAAAUAAAUAAAACAUGAGGAUCACCCAUGUAGAAGGACCAAAAA | 26.1 | 26.8 | – | –
12 | GUGACGAAUGUAGGAUAUGCUGACCAAUGGUCAGCAGAAGGACAUGAGGAUCACCCAUGUCAUCCUUAUAAUAAAUAACGUCAC | 13.4 | 18.1 | – | –
13 | UCCUUGUCCUGAGGAUAUCCGCGGUUCCCAAAAGGAGAAGGCAGGACAUGAGGAUCACCCAUGUACCCAGAAAACGUGCAGAUU | 9.95 | 46.8 | – | –
14 | CGAAACAACACAACGAAGCAGGUACCAGAAGGGACGGCGUCACAUGAGGAUCACCCAUGUUGCAGUCAGGAUAUGGGCCAUCCU | – | – | 33.1 | 6.95
15 | UGGAUCAAUACAGGAUAUGGUGACGCACAUGAGGAUCACCCAUGUCCGCAGCGUGCUCAGCACGCCCAGAAGGGUAUUGACUCG | – | – | 731 | 88.8
16 | UUCGUGCAGCUUUGCUGUACGCGUACAUGAGGAUCACCCAUGUAGGAUAUGGUACGCUUUGUGUGCUAGAAGGAUAUGGAGAGG | 18.8 | 18.6 | – | –
17 | CAGCAAAAGUAGAAGGCAGUACUGAUUCAGUACUGAGGAUAUACAUGAGGAUCACCCAUGUGUUCCAGCUGAAUAAUAAAAUAA | 8.89 | 116 | – | –
18 | AUCAGCACGUGAGGAUAUGCGUUACUGCGAAAGCAGUACGGUAAGAUCACAUGAGGAUCACCCAUGUAGAAGGCACGAGCUGAU | 16.6 | 36.9 | – | –
19 | UGAUAACAUGAGGAUCACCCAUGUCAGGAUAUAAAUUGAGCUCCUUGGACGCCACCGUUUAGAAGGGACGCAUG | 23.7 | 22.7 | – | –
20 | UUACUUUUACAGAAGGUUUAAUAAUAUAUAAAAGAAGGAUAUGUAACAUGAGGAUCACCCAUGUUUCACCCAUAUGAGGAUCAU | 7.18 | 6.98 | – | –
21 | GCCUUAUCUGUCAGGAUAUACAAUAAUUUUUUUUUGUAGAAGGGACAUGAGGAUCACCCAUGUACAUUACAUUG | 40 | 201 | – | –
22 | GCCUGCUGGCAAGGAUAUUCUGUGCGGUUCCGGCUCGUGUCUGUUACAUGAGGAUCACCCAUGUGGGAGAAGGUGUCUGUGGCC | 6.21 | 5.88 | – | –
23 | CCAUGGCAUGUAGGAUAUGUCUGACAAAGUCAGACAGAAGGACAUGAGGAUCACCCAUGUAAUGGAAAACCAAUAUAGCCAUGG | 7.62 | 11.3 | – | –
24 | GCCAGGCAUGUAGGAUAUCCAUUGCGUCGCGUUGGAGAAGGGCAGCACACAUGAGGAUCACCCAUGUGGUCUCCCAUGUAGUGU | 163 | 206 | – | –
25 | CUAUGAGCGAUAGGAUAUACUGAGAUUGAGUGGGUAGAAGGAUCGAUAGUGUAGAAGACAUGAGGAUCACCCAUGUUAUGGGUU | – | – | 726 | 501
26 | AAAACACAUGAGGAUCACCCAUGUGAGGAUAUGUUCAUUGUGAGCAAACUUAUGAUGAACAGAAGGCACAUAAA | 45.5 | 50.7 | – | –
27 | GAUGGAAUAGUCAGGAUAUAAACGUCAGGAUAUGUUUAGAAGGGACAUGAGGAUCACCCAUGUUAAGAUAUGGU | 29.9 | 87.6 | – | –
28 | GAUCGUUUAGAGGAUAUCGUGCUAAACAUUACAUGAGAAGGCUAGACAUGAGGAUCACCCAUGUAUGCUCGUGA | 15.5 | 17.1 | – | –

Row | Sequence | apparent Kd [1] [nM] | apparent Kd [2] [nM] | apparent Kd [3] [nM] | apparent Kd [4] [nM]
29 | GUAGCAUACCGAGGAUAUUCAUACCGGAAACGGACAUGAGGAUCACCCAUGUAGCGAAAGCUUUGGGAGAAGGCGGAAUGCUAC | – | – | 905 | 33.9
30 | UUUAGUUUAGGAUAUGUAGACAUUAACAUGAGGAUCACCCAUGUAGAUCCUGAAUUGGCUACAGAAGGGAGCAUUU | 290 | 314 | – | –
31 | AAGAAUAGAAAGAUUAAUAUGAAUACAUGAGGAUCACCCAUGUAGGAUAUGCAGCUGAAUCAGCUGCAGAAGGACAAAAUAAAU | 9.15 | 9.08 | – | –
32 | GCAAUCGCAUGAGGAUAUGCUGGAGUUUAGACAGCAGAAGGCAUGUCAUAAGACAUGAGGAUCACCCAUGUAGUUACAAUGGCA | – | – | 41 | 11.9
33 | AACGACUUAGGAUAUACAUGAGGAUCACCCAUGUUCAAAUCGUGGGUCAGGUGAGAAGGUAGAAGGAAGUCACU | 33.6 | 93.7 | – | –
34 | AAGGCCUAUUCCAGGACUAUCGUACUAGAAGGGUGACCUGACAUGAGGAUCACCCAUGUACGGGCACAGGAUAUAGAUGAAAGG | – | – | 50.1 | 11.3
35 | CGGAUGUGAGGAUAUACAUGAGGAUCACCCAUGUGUGCCAGCUAGAUGACUGGCACUUGUAGAAGGCACGUCUG | 11.3 | 21.7 | – | –
36 | CGCUCUAUAUAUUUGGCAAGAAUCAGAAGGCGUUACAUGAGGAUCACCCAUGUUUUGUAUAGUAACGAGGAUAUGAUAUGAGCG | 13.3 | 13.3 | – | –
37 | GGUUGGCGAGGAUAUACAUGAGGAUCACCCAUGUGGUCCUGUGGCUGAUCUUGCCUUUGUAGAAGGCGCAAAUC | 18.5 | 37.8 | – | –
38 | GUCAGCUCGUGAGGAUAUACAACACUGCUUCGGCAGUGUAUUAAGCUCACAUGAGGAUCACCCAUGUAGAAGGCACGAGCUGAU | 5.37 | 11.2 | – | –
39 | CAGCCCUGAGGAUAUCCAUCCUUGUACAUGAGGAUCACCCAUGUUUUCCUCUGGGCUUUGGGAGAAGGCAGGUAUC | 74.6 | 77.1 | – | –
40 | AAGGUAUACUGAGGAUAUCCGUGGGUAUAUGGGUCUAGGAACAUGAGGAUCACCCAUGUUCCCUAGGAGAAGGCAGGACAUUAA | 25 | 33.6 | – | –
41 | AAGUCUGGAUGAGGAUAUCAGCUGUAACUGGCGUCGACAUGAGGAUCACCCAUGUUGCUAUAGGGUGAGAAGGCAUUUGGGCAA | – | – | 43.1 | 28.8
42 | UCCCUAAGGCGGACCGACCAUACAUGAGGAUCACCCAUGUCGAGAAGGUGCUCACGGGUGGGUGGCAAGGAUAUCGGGUCGGAA | – | – | 69.8 | 36.5
43 | GUCCCGUCUAGCUUCAGCACAUGAGGAUCACCCAUGUCCUAGAGAAGGGCCUAGAGUUAUCAAAGGCAGGAUAUCUGCACAUGG | 30.8 | 47.7 | – | –
44 | CGCUGUCAUGCAGGAUAUGCAUUGGAUUACAAUGCAGAAGGGCGAUUACAUGAGGAUCACCCAUGUGUAGACAGUGAAGAAAAG | – | – | 145 | 13.8
45 | GGGUCACAUGAGGAUCACCCAUGUGAGGAUAUGAUACUAUGUACUUCGGUACAUAGUAUCAGAAGGCACAUAAA | 36.6 | 123 | – | –
46 | GACUUGUUAGGAUAUCUUACAUUUGCAUCAUAGUUACCAUUGGAGAAGGGACAUGAGGAUCACCCAUGUUUGGU | 40 | 39.8 | – | –
47 | GUUAGUUAAGGAUAUACUGGGAGCUGCGGCGUCUCGCCGCAACAUGAGGAUCACCCAUGUAGAAGGUGGCCAUU | 765 | 425 | – | –
48 | GGAUAGGACAGAGGAUAUACCGAUAGGAUCUACUAUCGAACAAUCCUCACAUGAGGAUCACCCAUGUAGAAGGCUGUCCUAUCG | 23.9 | 274 | – | –
49 | GUCAGCUCGUGAGGAUAUACAACACUGCUUCUGCAGUGUAUUAAGAUCACAUGAGGAUCACCCAUGUAGAAGGCACGAGCUGAU | 12.8 | 234 | – | –
50 | CCUGACGCAUCAGGAUAUGCUUACAUCCAUGUUGCAGAAGGGAUGCGUUCUGAAAACAUGAGGAUCACCCAUGUAAGCGGCCAA | – | – | 82 | 52.2
51 | AUGCUAGUGUGAGGAUAUACAUGAGGAUCACCCAUGUGUCCGAAGAACGGGACAUGACGUUCGUCGUAGAAGGUACAUUAGCAU | 18.7 | 46.8 | – | –
52 | AUAUCUCUAUUAGUUCCAAUACGAACAUGAGGAUCACCCAUGUAGGAUAUGCUAGAAGUUGUGUUGCAGAAGGACAAGUACCUU | 11.8 | 11.1 | – | –
53 | GCUAGGAAUGUCAGGAUAUGCUGUACCUUGGUACAGCAGAAGGGACAUGAGGAUCACCCAUGUGCUAACCUAGC | 29.6 | 130 | – | –
54 | CUAAGUGCCGGAGGAUAUACAUGAGGAUCACCCAUGUCAGUCUGUUUACAUGUAGAAGGCCGGCGAACAAAGAACUUGCCACGA | 43.8 | 242 | – | –
55 | GAGAAUACACUCGUCUCCGCUCAACCAGAAGGGCAUGAUAAUAUUACAUGAGGAUCACCCAUGUUGCAGGAUAUGGUGAGCCUC | – | – | 141 | 58.9
